This note sets out measurements from ChEMBL document CHEMBL4265911, “The synthesis and kinetic evaluation of aryl α-aminophosphonates as novel inhibitors of T. cruzi trans-sialidase” (Eur J Med Chem, 2018).

Where only a bound is given, the exact number is not on record here.

The term IC50 denotes the point on the concentration scale where inhibition reaches its midpoint. For orientation: Ki means the dissociation constant of the complex between target and ligand, obtained from inhibition or displacement. The term Km denotes the concentration of substrate that gives half-maximal velocity.

In data set [1] the target is T1, Trans-sialidase (Trypanosoma cruzi, UniProt Q26964).
T1 sequence (Q26964 whole entry): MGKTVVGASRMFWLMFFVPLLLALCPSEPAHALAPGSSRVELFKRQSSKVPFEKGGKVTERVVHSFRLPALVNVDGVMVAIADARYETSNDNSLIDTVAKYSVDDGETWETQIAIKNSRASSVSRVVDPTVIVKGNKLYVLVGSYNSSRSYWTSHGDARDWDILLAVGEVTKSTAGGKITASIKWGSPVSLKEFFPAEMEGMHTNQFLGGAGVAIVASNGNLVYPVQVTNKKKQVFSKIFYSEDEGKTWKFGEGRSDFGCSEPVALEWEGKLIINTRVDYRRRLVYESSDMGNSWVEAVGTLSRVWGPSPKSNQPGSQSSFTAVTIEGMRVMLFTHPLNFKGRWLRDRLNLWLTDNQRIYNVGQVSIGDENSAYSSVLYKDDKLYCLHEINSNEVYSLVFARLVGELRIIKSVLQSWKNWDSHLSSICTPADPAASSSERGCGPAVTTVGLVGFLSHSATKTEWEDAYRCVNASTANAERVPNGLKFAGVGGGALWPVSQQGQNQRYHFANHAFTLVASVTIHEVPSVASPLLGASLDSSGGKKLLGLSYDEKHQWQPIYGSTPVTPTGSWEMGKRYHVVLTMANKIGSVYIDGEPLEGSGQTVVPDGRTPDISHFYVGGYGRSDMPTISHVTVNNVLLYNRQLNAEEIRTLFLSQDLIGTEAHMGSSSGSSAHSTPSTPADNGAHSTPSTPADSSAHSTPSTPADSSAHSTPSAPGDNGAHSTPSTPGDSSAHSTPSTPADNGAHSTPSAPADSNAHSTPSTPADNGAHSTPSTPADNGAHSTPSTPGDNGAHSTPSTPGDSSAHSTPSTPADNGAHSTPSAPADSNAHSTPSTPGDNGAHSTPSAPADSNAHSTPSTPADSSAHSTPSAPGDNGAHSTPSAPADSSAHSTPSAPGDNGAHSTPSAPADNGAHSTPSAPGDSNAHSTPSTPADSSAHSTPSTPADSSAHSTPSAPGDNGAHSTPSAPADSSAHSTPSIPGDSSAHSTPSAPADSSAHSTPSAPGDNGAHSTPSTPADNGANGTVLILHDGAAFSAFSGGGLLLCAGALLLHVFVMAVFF
As to the kind of experiment: Inhibition of Trypanosoma cruzi trans-sialidase using CF3MuSA as substrate by UV/visible spectrophotometric method.

The target in data set [2] is T1, Trans-sialidase. As to the kind of experiment: Inhibition of recombinant HisA-tagged Trypanosoma cruzi trans-sialidase expressed in Escherichia coli BL21 (DE3) using MuNANA as substrate pretreated for 10 mins followed by substrate addition by fluorescence assay. Summed up: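 Continuous fluorometric hydrolysis assay at 35°C in 20mM Tris-HCl, 50mM NaCl, pH 7.5, 0.01% Triton X100. TcTS (50 µg/mL) was preincubated 10 min with at least seven inhibitor levels (1 µM–15 mM), then MuNANA (200 µM) was added. 4-Methylumbelliferone was read at ex 360/em 460 nm, with rate taken as the linear-region slope. IC50 was set at 50% activity loss versus the no-inhibitor control; n=3 independent experiments.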

The target in data set [3] is T1, Trans-sialidase. Put plainly: Non-competitive inhibition of recombinant HisA-tagged Trypanosoma cruzi trans-sialidase expressed in Escherichia coli BL21 (DE3) using varying levels of MuNANA as substrate by Lineweaver-burk plot analysis. Summed up:
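TcTS residual hydrolytic activity was measured with MuNANA at 0–400 µM across several set inhibitor concentrations, using the fluorometric method at 35°C and pH 7.5. Km/Vmax came from nonlinear fitting. Ki was fitted with competitive, non-competitive, uncompetitive and mixed models, and the best-fitting model was assigned as the mode. Lineweaver-Burk double-reciprocal plots were made at each inhibitor level.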

Data set [4] in a line: Solubility of the compound in pH 7.5 Tris-HCl buffer at >7.5 mM. Type of data set: physicochemical.
Data set [5] can be described thus: Selectivity ratio of IC50 for Streptococcus pneumoniae neuraminidase A to IC50 for recombinant HisA-tagged Trypanosoma cruzi trans-sialidase expressed in Escherichia coli BL21 (DE3).
Data set [6] can be described thus: Selectivity ratio of IC50 for Clostridium perfringens neuraminidase to IC50 for recombinant HisA-tagged Trypanosoma cruzi trans-sialidase expressed in Escherichia coli BL21 (DE3).
Data set [7] addresses T2, Sialidase (Clostridium perfringens, UniProt P10481).
T2 sequence (P10481 whole entry): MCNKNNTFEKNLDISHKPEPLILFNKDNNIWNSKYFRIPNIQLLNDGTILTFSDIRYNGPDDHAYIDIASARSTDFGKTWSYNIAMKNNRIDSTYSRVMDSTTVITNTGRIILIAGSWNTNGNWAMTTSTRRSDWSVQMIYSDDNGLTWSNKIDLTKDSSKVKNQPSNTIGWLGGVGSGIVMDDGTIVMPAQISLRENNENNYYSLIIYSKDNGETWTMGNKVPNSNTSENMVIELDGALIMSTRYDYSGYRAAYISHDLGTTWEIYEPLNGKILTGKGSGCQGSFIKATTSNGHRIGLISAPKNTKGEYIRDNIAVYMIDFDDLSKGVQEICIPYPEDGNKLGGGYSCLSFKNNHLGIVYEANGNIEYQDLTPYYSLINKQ
As to the kind of experiment: Inhibition of Clostridium perfringens neuraminidase using MuNANA as substrate pretreated for 10 mins followed by substrate addition by fluorescence assay.

The target of data set [8] is Sialidase A (Streptococcus pneumoniae, UniProt P62575). As to the kind of experiment: Inhibition of Streptococcus pneumoniae neuraminidase A using MuNANA as substrate pretreated for 10 mins followed by substrate addition by fluorescence assay.
Sialidase A, sequence (P62575 whole entry): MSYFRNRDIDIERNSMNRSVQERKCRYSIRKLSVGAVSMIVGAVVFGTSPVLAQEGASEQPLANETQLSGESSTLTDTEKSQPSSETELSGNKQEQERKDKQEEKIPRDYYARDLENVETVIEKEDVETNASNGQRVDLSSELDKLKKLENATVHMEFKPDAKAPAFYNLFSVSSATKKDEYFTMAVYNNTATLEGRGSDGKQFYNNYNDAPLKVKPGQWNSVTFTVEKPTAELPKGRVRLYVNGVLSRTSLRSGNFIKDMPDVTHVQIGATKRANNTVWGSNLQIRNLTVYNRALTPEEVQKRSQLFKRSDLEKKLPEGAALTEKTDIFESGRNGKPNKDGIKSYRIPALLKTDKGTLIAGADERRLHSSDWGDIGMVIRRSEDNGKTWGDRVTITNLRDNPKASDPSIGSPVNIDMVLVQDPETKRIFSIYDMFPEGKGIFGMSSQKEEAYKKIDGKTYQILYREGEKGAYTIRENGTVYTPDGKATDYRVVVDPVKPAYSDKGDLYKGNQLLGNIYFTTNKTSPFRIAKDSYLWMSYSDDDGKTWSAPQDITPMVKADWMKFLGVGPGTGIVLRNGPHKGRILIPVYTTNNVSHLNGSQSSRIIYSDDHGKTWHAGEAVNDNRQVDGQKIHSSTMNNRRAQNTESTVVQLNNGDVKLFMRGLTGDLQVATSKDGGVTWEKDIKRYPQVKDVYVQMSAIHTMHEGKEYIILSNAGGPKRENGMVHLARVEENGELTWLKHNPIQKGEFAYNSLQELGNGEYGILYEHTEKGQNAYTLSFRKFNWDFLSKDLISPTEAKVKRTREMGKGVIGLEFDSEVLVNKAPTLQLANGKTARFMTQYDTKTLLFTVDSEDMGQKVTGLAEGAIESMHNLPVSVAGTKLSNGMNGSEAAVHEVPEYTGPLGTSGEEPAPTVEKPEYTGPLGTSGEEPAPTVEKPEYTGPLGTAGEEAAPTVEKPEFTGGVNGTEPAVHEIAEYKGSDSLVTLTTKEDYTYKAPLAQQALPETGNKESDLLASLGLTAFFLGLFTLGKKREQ
For data set [9], the target named is T1, Trans-sialidase. As to the kind of experiment: Inhibition of recombinant Trypanosoma cruzi trans-sialidase expressed in Escherichia coli BL21 (DE3) using MuNANA as substrate after 10 mins in presence of [D-glucose-1-14C]lactose by liquid scintillation counting method.
For data set [10], the target named is T1, Trans-sialidase. As to the kind of experiment: Inhibition of Trypanosoma cruzi trans-sialidase. Summed up:
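TcTS, point-mutated to aid crystallisation and expressed in E. coli BL21(DE3), at 50 µg/mL; pre-incubated 10 min at 35°C with ≥7 inhibitor levels (1 µM–15 mM). MuNANA (200 µM) then added. Buffer: 20 mM Tris-HCl, 50 mM NaCl, pH 7.5, 0.01% Triton X100. Continuous fluorescence (ex 360/em 460 nm), slope RFU/min. IC50 versus no-inhibitor control; n=3 independent experiments.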

Compound in data set [11]: OC[C@@H](O)[C@@H](O[C@@H]1O[C@H](CO)[C@H](O)[C@H](O)[C@H]1O)[C@H](O)[C@@H](O)CO
As to the kind of experiment: Inhibition of recombinant HisA-tagged Trypanosoma cruzi trans-sialidase expressed in Escherichia coli BL21 (DE3) using 3-sialyl-lactose as donor measured after 15 mins by HPAEC-PAD.

On to `Cc1ccc(S(=O)(=O)Nc2ccc(C(=O)/C=C/c3ccc(O)c(O)c3)cc2)cc1`, for which, in [1], the half-maximal inhibitory concentration (IC50) turned out to be 0.9 µM.

For `O=P(O)(O)C(Nc1cccc2ccccc12)c1ccccc1` (racemic), the 50% inhibitory concentration (IC50) in data set [2] came to 470 µM. The Ki in [3] worked out at 430 µM.

Take `O=P(O)(O)C(Nc1cccc2ccccc12)c1ccc(C(F)(F)F)cc1` (racemic): in data set [2], the concentration for half-maximal inhibition (IC50) was 290 µM.

For the molecule `COc1ccc(C(Nc2cccc3ccccc23)P(=O)(O)O)cc1` (racemic), the half-inhibitory concentration (IC50) in data set [2] was found to be 270 µM. With `CC(=O)Nc1ccc(C(Nc2cccc3ccccc23)P(=O)(O)O)cc1` (racemic), in data set [2], the IC50 is 230 µM. Moreover, the Ki in data set [3] was determined as 190 µM. With `O=P(O)(O)C(Nc1ccccc1-c1ccccc1)c1ccccc1` (racemic), in data set [2], the IC50 is 630 µM. On the same count and under the same terms, the result for `O=P(O)(O)C(Nc1cccc2ccccc12)c1ccc(Cl)cc1` (racemic) reads 710 µM; that for `O=P(O)(O)C(Nc1cccc2ccccc12)c1cc(C(F)(F)F)cc(C(F)(F)F)c1` (racemic), 2350 µM.

For `O=P(O)(O)C(Nc1ccccc1)c1ccccc1` (racemic), the solubility result in data set [4] is “Soluble”. In data set [2], the IC50 was more than 7500 µM. Turning to `O=P(O)(O)C(Nc1cccc(-c2ccccc2)c1)c1ccccc1` (racemic), in data set [2], the half-inhibitory concentration (IC50) was 5580 µM.

Turning to `O=P(O)(O)C(Nc1ccc2ccccc2c1)c1ccccc1` (racemic), in [2], the 50% inhibitory concentration (IC50) was determined as 510 µM.

In the case of `O=[N+]([O-])c1ccc(C(Nc2cccc3ccccc23)P(=O)(O)O)cc1` (racemic), the Ratio IC50 in [5] and in [6] was 7 to 12 throughout. Further, the figures for the concentration for half-maximal inhibition (IC50) in data set [2], in data set [7] and in data set [8] were 210 µM, 2390 µM and 1410 µM, respectively. For the same molecule, in data set [3], the inhibition constant Ki stood at 140 µM. For `CC(=O)N[C@H]1[C@H]([C@H](O)[C@H](O)CO)OC(C(=O)O)=C[C@@H]1O` [NEU5AC2EN], the Ki in [9] stood at 12300 µM. `Cc1ncc(COP(=O)(O)O)c(C=O)c1O` [PYRIDOXAL PHOSPHATE ANHYDROUS] gave a Ki in data set [10] of 7300 µM.

B1: Trans-sialidase (Trypanosoma cruzi), Q26964 (protein)
chain: MGKTVVGASRMFWLMFFVPLLLALCPSEPAHALAPGSSRVELFKRQSSKVPFEKGGKVTERVVHSFRLPALVNVDGVMVAIADARYETSNDNSLIDTVAKYSVDDGETWETQIAIKNSRASSVSRVVDPTVIVKGNKLYVLVGSYNSSRSYWTSHGDARDWDILLAVGEVTKSTAGGKITASIKWGSPVSLKEFFPAEMEGMHTNQFLGGAGVAIVASNGNLVYPVQVTNKKKQVFSKIFYSEDEGKTWKFGEGRSDFGCSEPVALEWEGKLIINTRVDYRRRLVYESSDMGNSWVEAVGTLSRVWGPSPKSNQPGSQSSFTAVTIEGMRVMLFTHPLNFKGRWLRDRLNLWLTDNQRIYNVGQVSIGDENSAYSSVLYKDDKLYCLHEINSNEVYSLVFARLVGELRIIKSVLQSWKNWDSHLSSICTPADPAASSSERGCGPAVTTVGLVGFLSHSATKTEWEDAYRCVNASTANAERVPNGLKFAGVGGGALWPVSQQGQNQRYHFANHAFTLVASVTIHEVPSVASPLLGASLDSSGGKKLLGLSYDEKHQWQPIYGSTPVTPTGSWEMGKRYHVVLTMANKIGSVYIDGEPLEGSGQTVVPDGRTPDISHFYVGGYGRSDMPTISHVTVNNVLLYNRQLNAEEIRTLFLSQDLIGTEAHMGSSSGSSAHSTPSTPADNGAHSTPSTPADSSAHSTPSTPADSSAHSTPSAPGDNGAHSTPSTPGDSSAHSTPSTPADNGAHSTPSAPADSNAHSTPSTPADNGAHSTPSTPADNGAHSTPSTPGDNGAHSTPSTPGDSSAHSTPSTPADNGAHSTPSAPADSNAHSTPSTPGDNGAHSTPSAPADSNAHSTPSTPADSSAHSTPSAPGDNGAHSTPSAPADSSAHSTPSAPGDNGAHSTPSAPADNGAHSTPSAPGDSNAHSTPSTPADSSAHSTPSTPADSSAHSTPSAPGDNGAHSTPSAPADSSAHSTPSIPGDSSAHSTPSAPADSSAHSTPSAPGDNGAHSTPSTPADNGANGTVLILHDGAAFSAFSGGGLLLCAGALLLHVFVMAVFF
As to B1, the Km in data set [11] turned out to be 260 µM.
